For experiment [1], the species on record is Rattus norvegicus. In words: Evaluated for the amine formed (during conversion of N-cycloalkylsulfamates to cycloalkylamines) in 10 mL incubation in cyclamate-fed rats. Type of experiment: functional. In a few lines:
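Rats drank 1% sodium cyclamate for at least 6 weeks; only cyclamate converters were used. Fresh feces (~5 g) were suspended in prereduced anaerobic minimal medium (pH 7 ± 0.2), and the washed bacterial pellet was resuspended. 1.0 mL suspension plus 9 mL medium and 100 mg sulfamate ran 22–24 h at 44–45 °C with CO2 bubbling. Amine was converted to phenylurea with phenyl isocyanate and quantified by HPLC-UV 240 nm against an external standard. Reported as µg per 10 mL.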

For experiment [2], the species on record is Rattus norvegicus. In words: Evaluated for the amine formed (during conversion of N-cycloalkylsulfamates to cycloalkylamines) in 10 mL incubation in Control rats. Format: functional. In a few lines:
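Fresh feces (~5 g) from control rats were suspended in prereduced anaerobic minimal medium (pH 7 ± 0.2), spun at low then high speed, and the pellet resuspended. 1.0 mL suspension plus 9 mL medium and 100 mg sulfamate ran 22–24 h at 44–45 °C with CO2 bubbling. Amine was extracted at pH 10 into CH2Cl2, derivatized with phenyl isocyanate, and read by HPLC-UV 240 nm against an external standard. Reported as total µg per 10 mL.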

The structures appear in SMILES notation.

With `CC1CCCCC1NS(=O)(=O)[O-].[Na+]` (cis isomer), the Amine formed in the experiment filed under Rattus norvegicus [1] came out at 457 µg; in the experiment listed under Rattus norvegicus [2], 402 µg.

For the molecule `CC1CCCCC1NS(=O)(=O)[O-].[Na+]` (stereo in doubt), the Amine formed in the experiment listed under Rattus norvegicus [1] worked out at 42 µg; in the experiment filed under Rattus norvegicus [2], 0 µg.

`CCC1CCCCC1NS(=O)(=O)[O-].[Na+]` (stereo in doubt) showed an Amine formed in the experiment listed under Rattus norvegicus [1] of 35 µg.

In the case of `CC(C)C1CCCCC1NS(=O)(=O)[O-].[Na+]` (stereo in doubt), the Amine formed was determined as 37.5 µg in the experiment filed under Rattus norvegicus [1] and 27.9 µg in the experiment filed under Rattus norvegicus [2].

Turning to `CCC1CCCCC1NS(=O)(=O)[O-].[Na+]` (trans isomer), the Amine formed was 57 µg in the experiment filed under Rattus norvegicus [1] and 0 µg in the experiment filed under Rattus norvegicus [2].

In the case of `CC(C)C1CCCCC1NS(=O)(=O)[O-].[Na+]` (trans isomer), the Amine formed in the experiment filed under Rattus norvegicus [1] and in the experiment filed under Rattus norvegicus [2] was 0 µg in each case.

`O=S(=O)([O-])NC1CCCCC1.[Na+]` [SODIUM CYCLAMATE]: the Amine formed amounted to 39 µg in the experiment filed under Rattus norvegicus [1] and 0 µg in the experiment listed under Rattus norvegicus [2].

The values above are taken from ChEMBL document CHEMBL1122250, “Synthesis and bacterial metabolism of cis- and trans-2-alkyl analogues of sodium cyclamate” (1983).
